Source: ChEMBL document CHEMBL4390663, “Cationic biaryl 1,2,3-triazolyl peptidomimetic amphiphiles: synthesis, antibacterial evaluation and preliminary mechanism of action studies” (Eur J Med Chem, 2019)
≈ marks a conversion by molar mass, not a printed value.

Legend:
Acinetobacter baumannii = assay: Antimicrobial activity against Acinetobacter baumannii ATCC 19606 incubated for 18 hrs by CLSI method; assay type: functional; settings: ATCC 19606 = CIP 70.34 = JCM 6841, 18 h
Method in brief: (§1)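 Screen run by CO-ADD: mid-log cultures in cation-adjusted MHB, 5 × 10^5 CFU/mL, compounds at up to 32 μg/mL in 1:2 serial dilutions (8 steps), final DMSO ≤0.5%, duplicate. 37 °C for 18 h without shaking; OD600 read against media-only and untreated-bacteria references. MIC = lowest concentration giving ≥80% inhibition; colistin standard.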

Staphylococcus aureus [1] = assay: Antibacterial activity against methicillin-resistant Staphylococcus aureus NCTC 10442 incubated for 24 hrs by CLSI method; assay type: functional; settings: NCTC 10442, 24 h
Method in brief: (§2)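 Broth microdilution per CLSI aerobic guidance in Mueller Hinton broth, ambient air, 35 °C for 24 h. DMSO stocks were diluted in water, then serially diluted with double-strength broth inoculum added, for final 0.25–128 μg/mL. […] MIC was read visually as the lowest concentration inhibiting growth; the modal value of triplicates was recorded.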

[2] = Cytotoxicity against human HEK293 cells assessed as reduction in cell growth incubated for 20 hrs by resazurin dye-based fluorometric assay
Method in brief: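 HEK293 cells, 5000 per well in DMEM + 10% FBS, exposed to compounds (top 32 μg/mL, 1:2 serial dilution ×8, ≤0.5% DMSO, duplicate) for 20 h at 37 °C, 5% CO2. Resazurin added (2.3 μg/mL final), 3 h further; fluorescence ex 560/em 590 nm. CC50 from sigmoidal dose-response fit against log concentration; tamoxifen standard.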

Streptococcus pneumoniae = assay: Antibacterial activity against Streptococcus pneumoniae ATCC 49619 incubated for 24 hrs by CLSI method; assay type: functional; settings: ATCC 49619, 24 h
Method in brief: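 CLSI broth microdilution in MHB with 2.5% lysed horse blood, 5% CO2, 35 °C, 24 h. Compounds from 5 mg/mL DMSO stocks diluted in water plus double-strength broth; final 0.25–128 μg/mL. […] Triplicate; modal MIC read visually as lowest growth-inhibiting concentration.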

Staphylococcus aureus [3] = assay: Antimicrobial activity against Staphylococcus aureus ATCC 43300 incubated for 18 hrs by CLSI method; assay type: functional; settings: ATCC 43300, 18 h
Escherichia coli = assay: Antibacterial activity against Escherichia coli ATCC 25922 incubated for 18 hrs by CLSI method; assay type: functional; settings: ATCC 25922, 18 h; method in brief: as §1
Clostridioides difficile [4] = assay: Antibacterial activity against Clostridium difficile ATCC 700057 incubated for 48 hrs by CLSI method; assay type: functional; settings: ATCC 700057, 48 h
Method in brief: (§3)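 Broth microdilution per CLSI anaerobe method in pre-reduced (2-4 h) Brucella broth with haemin and vitamin K, 35 °C anaerobically for 48 h. Compounds from 5 mg/mL DMSO stocks, twofold dilutions in water mixed with double-strength broth; final 0.25–128 μg/mL. […] Triplicate; modal MIC read visually as lowest concentration inhibiting growth.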

Klebsiella pneumoniae = assay: Antibacterial activity against Klebsiella pneumoniae 700603 incubated for 18 hrs by CLSI method; assay type: functional; settings: Klebsiella pneumoniae, 700603, 18 h; method in brief: as §1
Staphylococcus aureus [5] = assay: Antimicrobial activity against Staphylococcus aureus ATCC 29213 incubated for 24 hrs by CLSI method; assay type: functional; settings: ATCC 29213, 24 h; method in brief: as §2
Clostridioides difficile [6] = assay: Antibacterial activity against Clostridium difficile NSW132 RT027 incubated for 48 hrs by CLSI method; assay type: functional; settings: NSW132 RT027, 48 h; method in brief: as §3
Enterococcus faecalis = assay: Antibacterial activity against Enterococcus faecalis ATCC 29212 incubated for 24 hrs by CLSI method; assay type: functional; settings: ATCC 29212, 24 h
Pseudomonas aeruginosa = assay: Antimicrobial activity against Pseudomonas aeruginosa ATCC 27853 incubated for 18 hrs by CLSI method; assay type: functional; settings: ATCC 27853, 18 h; method in brief: as §1

| SMILES | MIC (Acinetobacter baumannii) [µg/mL] | MIC (Staphylococcus aureus [1]) [µg/mL] | CC50 at 20 h [2] [µg/mL] | MIC (Streptococcus pneumoniae) [µg/mL] | MIC (Staphylococcus aureus [3]) [µg/mL] | MIC (Escherichia coli) [µg/mL] | MIC (Clostridioides difficile [4]) [µg/mL] | MIC (Klebsiella pneumoniae) [µg/mL] | MIC (Staphylococcus aureus [5]) [µg/mL] | MIC (Clostridioides difficile [6]) [µg/mL] | MIC (Enterococcus faecalis) [µg/mL] | MIC (Pseudomonas aeruginosa) [µg/mL] |
| --- | --- | --- | --- | --- | --- | --- | --- | --- | --- | --- | --- | --- |
| CC(C)CCOc1ccccc1-c1ccccc1OCc1cn(C[C@@H](CCCCN)NC(=O)Cc2ccccc2)nn1.Cl | 32 | 8 | 14.2 | 8 | 16 | > 32 | 32 | > 32 | 8 | 32 | 8 | 32 |
| CC(C)CCOc1ccc2ccccc2c1-c1c(OCc2cn(C[C@@H](CCCCN)NC(=O)[C@@H]3CCC(=O)N3)nn2)ccc2ccccc12.Cl |  | 16 |  | 32 |  |  | 32 |  | 16 | 64 | 16 |  |
| CC(C)CCOc1ccccc1-c1ccccc1OCc1cn(C[C@@H](CCCCN)NC(=O)[C@@H](CCCNC(=N)N)NC(=O)OCC2c3ccccc3-c3ccccc32)nn1.Cl.Cl | > 32 | 4 | > 32 | 4 | 4 | > 32 | 32 | > 32 | 4 | 32 | 4 | > 32 |
| CC(C)CCOc1ccccc1-c1ccccc1OCc1cn(C[C@@H](CCCNC(=N)N)NC(=O)CCc2ccccc2)nn1.Cl | > 32 | 16 | > 32 | 32 | 16 | > 32 | 128 | > 32 | 16 | 16 | 16 | > 32 |
| CC(C)CCOc1ccc2ccccc2c1-c1c(OCc2cn(C[C@@H](CCCNC(=N)N)NC(=O)CCc3ccccc3)nn2)ccc2ccccc12.Cl | > 32 | 4 | 15.9 | 8 | 4 | > 32 | 16 | > 32 | 4 | 16 | 8 | > 32 |
| CC(C)CCOc1ccc2ccccc2c1-c1c(OCc2cn(C[C@@H](CCCCN)NC(=O)OCc3ccccc3)nn2)ccc2ccccc12.Cl |  | 8 |  | 16 |  |  | 32 |  | 4 | 32 | 8 |  |
| CC(C)CCOc1ccc2ccccc2c1-c1c(OCc2cn(C[C@@H](CCCCN)NC(=O)[C@@H](CCCNC(=N)N)NC(=O)CCCc3ccccc3)nn2)ccc2ccccc12.Cl.Cl |  | 4 |  | 4 |  |  | 8 |  | 2 | 16 | 2 |  |
| CC(C)CCOc1ccc2ccccc2c1-c1c(OCc2cn(C[C@@H](CCCCN)NC(=O)C3=CCCCC3)nn2)ccc2ccccc12.Cl |  | 8 |  | 16 |  |  | 32 |  | 8 | 32 | 8 |  |
| CC(C)CCOc1ccccc1-c1ccccc1OCc1cn(C[C@@H](CCCNC(=N)N)NC(=O)[C@@H](CCCCN)n2cc(Cc3ccccc3)nn2)nn1.Cl.Cl | 16 | 4 | 17.8 | 4 | 4 | 8 | 64 | 32 | 4 | 64 | 8 | 16 |
| CC(C)CCOc1ccc2ccccc2c1-c1c(OCc2cn(C[C@@H](CCCCN)NC(=O)c3cccs3)nn2)ccc2ccccc12.Cl |  | 8 |  | 16 |  |  | 32 |  | 8 | 64 | 8 |  |
| CC(C)CCOc1ccc2ccccc2c1-c1c(OCc2cn(C[C@@H](CCCCN)NC(=O)[C@@H](CCCNC(=N)N)n3cc(CCc4ccccc4)nn3)nn2)ccc2ccccc12.Cl.Cl | 32 | 4 | > 32 | 4 | 4 | > 32 | 16 | > 32 | 4 | 16 | 4 | 32 |
| CC(C)CCOc1ccc2ccccc2c1-c1c(OCc2cn(C[C@@H](CCCCN)NC(=O)[C@@H](CCCNC(=N)N)NC(=O)Cc3ccccc3)nn2)ccc2ccccc12.Cl.Cl | 32 | 4 | 12.1 | 4 | 2 | 8 | 8 | 32 | 2 | 16 | 4 | 16 |
| CC(C)CCOc1ccc2ccccc2c1-c1c(OCc2cn(C[C@@H](CCCCN)NC(=O)CC(C)C)nn2)ccc2ccccc12.Cl |  | 8 |  | 16 |  |  | 16 |  | 8 | 32 | 8 |  |
| CC(C)CCOc1ccc2ccccc2c1-c1c(OCc2cn(C[C@@H](CCCCN)NC(=O)[C@@H](CCCNC(=N)N)NC(=O)OCC3c4ccccc4-c4ccccc43)nn2)ccc2ccccc12.Cl.Cl |  | 8 |  | 8 |  |  | 32 |  | 8 | 64 | 8 |  |
| Cc1ccc(CC(=O)N[C@H](CCCCN)Cn2cc(COc3ccc4ccccc4c3-c3c(OCCC(C)C)ccc4ccccc34)nn2)cc1.Cl |  | 8 |  | 32 |  |  | 16 |  | 8 | 32 | 8 |  |
| CC(C)CCOc1ccc2ccccc2c1-c1c(OCc2cn(C[C@@H](CCCCN)NC(=O)c3ccccc3)nn2)ccc2ccccc12.Cl |  | 8 |  | 16 |  |  | 32 |  | 8 | 32 | 8 |  |
| CC(C)CCOc1ccc2ccccc2c1-c1c(OCc2cn(C[C@@H](CCCCN)NC(=O)Cc3ccc(Br)cc3)nn2)ccc2ccccc12.Cl |  | 8 |  | 32 |  |  | 32 |  | 4 | 64 | 8 |  |
| CC(C)CCOc1ccc2ccccc2c1-c1c(OCc2cn(C[C@@H](CCCCN)NC(=O)c3ccc4ccccc4c3)nn2)ccc2ccccc12.Cl |  | 16 |  | 32 |  |  | 64 |  | 16 | 64 | 8 |  |
| CC(C)CCOc1ccccc1-c1ccccc1OCc1cn(C[C@@H](CCCCN)NC(=O)[C@@H](CCCNC(=N)N)n2cc(Cc3ccccc3)nn2)nn1.Cl.Cl | 8 | 8 | 21.9 | 4 | 4 | 16 | 16 | 16 | 8 | 16 | 16 | 16 |
| CC/C(=C(\c1ccccc1)c1ccc(OCCN(C)C)cc1)c1ccccc1 [TAMOXIFEN] |  |  | 13.1 (≈ 35.3 µM) |  |  |  |  |  |  |  |  |  |
| CC(C)CCOc1ccc2ccccc2c1-c1c(OCc2cn(C[C@@H](CCCCN)NC(=O)C3CC3)nn2)ccc2ccccc12.Cl |  | 8 |  | 16 |  |  | 16 |  | 8 | 64 | 8 |  |
| CC(C)CCOc1ccc2ccccc2c1-c1c(OCc2cn(C[C@@H](CCCCN)NC(=O)C3=CCCC3)nn2)ccc2ccccc12.Cl |  | 8 |  | 16 |  |  | 32 |  | 8 | 64 | 8 |  |
| CC(C)CCOc1ccc2ccccc2c1-c1c(OCc2cn(C[C@@H](CCCCN)NC(=O)CCCc3ccccc3)nn2)ccc2ccccc12.Cl |  | 16 |  | 32 |  |  | 32 |  | 8 | 64 | 8 |  |
| CC(C)CCOc1ccc2ccccc2c1-c1c(OCc2cn(C[C@@H](CCCCN)NC(=O)c3ccco3)nn2)ccc2ccccc12.Cl |  | 8 |  | 16 |  |  | 16 |  | 8 | 32 | 8 |  |
| CC(C)CCOc1ccc2ccccc2c1-c1c(OCc2cn(C[C@@H](CCCCN)NC(=O)C3(N)CCOCC3)nn2)ccc2ccccc12.Cl.Cl |  | 16 |  | 16 |  |  | 32 |  | 16 | 64 | 16 |  |
